Data as given in ChEMBL document CHEMBL1140029, “Design of novel histone deacetylase inhibitors” (Bioorg Med Chem Lett, 2007).

Tests used:
[1] = molecular target: Histone deacetylase 1 (Homo sapiens, UniProt Q13547); assay: Inhibition of human HDAC1 expressed in domain of SMRT
[2] = test system: HCT-116; assay: Antiproliferative activity against HCT116 cells after 72 hrs; type: functional, cell-based, Homo sapiens
[3] = Plasma clearance in dog at 0.6 mg/kg, iv; type: ADME, organism-based, Canis lupus familiaris; design: dose 0.6 mg/kg, route intravenous
[4] = Volume of distribution in dog at 0.6 mg/kg, iv; type: ADME, organism-based, Canis lupus familiaris; design: dose 0.6 mg/kg, route intravenous; details: in vivo
[5] = Bioavailability in rat at 4.0 mg/kg, po; type: ADME, organism-based; details: in vivo
[6] = Plasma clearance in rat at 2.0 mg/kg, iv; type: ADME, organism-based; design: dose 2 mg/kg, route intravenous
[7] = molecular target: Histone deacetylase 2 (Homo sapiens, UniProt Q92769); assay: Inhibition of human HDAC2 expressed in domain of SMRT
Histone deacetylase 2, sequence (Q92769 whole entry, the tested form may be a part): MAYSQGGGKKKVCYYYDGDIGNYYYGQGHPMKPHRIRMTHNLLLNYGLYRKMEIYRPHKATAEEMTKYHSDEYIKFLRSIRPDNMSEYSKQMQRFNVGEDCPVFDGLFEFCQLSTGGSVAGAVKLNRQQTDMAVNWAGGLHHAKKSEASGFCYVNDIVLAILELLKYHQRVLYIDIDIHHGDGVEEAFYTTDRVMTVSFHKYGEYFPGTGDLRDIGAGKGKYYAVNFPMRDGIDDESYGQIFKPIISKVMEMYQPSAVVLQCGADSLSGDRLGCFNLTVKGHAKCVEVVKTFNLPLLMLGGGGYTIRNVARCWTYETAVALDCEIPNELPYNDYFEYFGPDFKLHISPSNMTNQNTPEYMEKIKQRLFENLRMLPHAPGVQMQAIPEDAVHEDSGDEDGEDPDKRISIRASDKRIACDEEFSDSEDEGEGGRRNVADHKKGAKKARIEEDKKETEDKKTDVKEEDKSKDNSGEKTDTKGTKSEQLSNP

[8] = molecular target: T1, Protein deacetylase HDAC6 (Homo sapiens, UniProt Q9UBN7); assay: Inhibition of human HDAC6
T1 sequence (Q9UBN7 whole entry): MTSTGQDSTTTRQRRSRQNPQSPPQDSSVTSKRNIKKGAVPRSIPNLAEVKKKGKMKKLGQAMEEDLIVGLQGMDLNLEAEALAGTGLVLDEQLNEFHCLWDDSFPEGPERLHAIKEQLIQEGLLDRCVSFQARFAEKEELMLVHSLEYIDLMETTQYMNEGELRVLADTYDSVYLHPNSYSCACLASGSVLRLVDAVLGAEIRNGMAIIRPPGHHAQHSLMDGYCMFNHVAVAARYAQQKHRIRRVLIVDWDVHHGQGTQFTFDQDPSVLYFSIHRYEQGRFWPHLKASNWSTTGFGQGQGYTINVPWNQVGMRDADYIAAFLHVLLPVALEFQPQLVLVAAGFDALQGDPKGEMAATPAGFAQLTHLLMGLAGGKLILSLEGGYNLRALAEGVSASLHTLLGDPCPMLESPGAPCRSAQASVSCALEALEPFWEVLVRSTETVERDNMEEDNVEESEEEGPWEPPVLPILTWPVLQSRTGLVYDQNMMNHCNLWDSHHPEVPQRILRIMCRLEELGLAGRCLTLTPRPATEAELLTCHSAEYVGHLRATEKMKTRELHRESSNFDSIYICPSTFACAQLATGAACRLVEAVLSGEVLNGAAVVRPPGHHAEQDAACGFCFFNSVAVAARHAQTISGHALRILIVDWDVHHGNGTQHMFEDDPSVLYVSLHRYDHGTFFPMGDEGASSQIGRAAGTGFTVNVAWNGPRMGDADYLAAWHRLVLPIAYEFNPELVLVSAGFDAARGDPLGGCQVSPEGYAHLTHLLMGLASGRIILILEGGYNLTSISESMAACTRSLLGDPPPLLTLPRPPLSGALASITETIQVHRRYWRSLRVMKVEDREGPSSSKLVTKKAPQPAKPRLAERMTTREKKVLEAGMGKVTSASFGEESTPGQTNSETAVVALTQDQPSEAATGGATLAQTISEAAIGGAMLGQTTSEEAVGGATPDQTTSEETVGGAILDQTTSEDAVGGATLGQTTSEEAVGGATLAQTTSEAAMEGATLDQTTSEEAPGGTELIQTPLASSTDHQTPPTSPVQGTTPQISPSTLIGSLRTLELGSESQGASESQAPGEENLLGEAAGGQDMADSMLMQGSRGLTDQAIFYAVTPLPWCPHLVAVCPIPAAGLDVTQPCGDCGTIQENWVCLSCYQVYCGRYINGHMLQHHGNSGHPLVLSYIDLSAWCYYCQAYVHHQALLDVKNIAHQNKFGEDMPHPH
Procedure, shortened: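 C-terminal FLAG-tagged human HDAC6 overexpressed in mammalian cells, anti-FLAG affinity-purified, 1–30 nM final. Inhibitor serially diluted 3-fold in DMSO from 10 mM stock, then 20-fold into assay buffer. Enzyme preincubated with compound 10 min at RT. Fluor-de-Lys substrate added, 60 min at 37 °C. Developer containing SAHA added, fluorescence read at Ex 360/Em 460 nm. IC50 reported.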

[9] = Half life in dog at 1.2 mg/kg, po; type: ADME, organism-based, Canis lupus familiaris; design: dose 1.2 mg/kg, route oral; details: in vivo
[10] = molecular target: T2, Histone deacetylase 8 (Homo sapiens, UniProt Q9BY41); assay: Inhibition of human HDAC8
T2 sequence (Q9BY41 whole entry): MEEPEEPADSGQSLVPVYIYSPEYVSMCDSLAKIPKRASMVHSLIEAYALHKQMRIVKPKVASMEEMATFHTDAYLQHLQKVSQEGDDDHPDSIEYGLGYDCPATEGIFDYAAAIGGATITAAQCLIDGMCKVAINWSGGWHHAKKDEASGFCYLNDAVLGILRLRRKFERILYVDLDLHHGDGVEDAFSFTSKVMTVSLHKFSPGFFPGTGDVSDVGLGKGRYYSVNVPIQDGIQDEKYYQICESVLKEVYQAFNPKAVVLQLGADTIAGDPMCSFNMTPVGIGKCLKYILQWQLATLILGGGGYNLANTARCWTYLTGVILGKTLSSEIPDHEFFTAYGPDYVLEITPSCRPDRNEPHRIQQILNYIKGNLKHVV
Procedure, shortened: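 HDAC8 came from the Institute for Research in Molecular Biology, Pomezia, and was used at 1–30 nM final. It was preincubated with 3× serially diluted inhibitor for 10 min at RT. Fluor-de-Lys HDAC8 substrate was added for 15 min at 37 °C, then HDAC8 developer containing SAHA. Fluorescence was read at Ex 360/Em 460 nm to give IC50.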

[11] = Half life in rhesus monkey at 2.0 mg/kg, po; type: ADME, organism-based, Macaca mulatta; design: dose 2 mg/kg, route oral; details: in vivo
[12] = Volume of distribution in rat at 2.0 mg/kg, iv; type: ADME, organism-based; design: dose 2 mg/kg, route intravenous; details: in vivo
[13] = Half life in rat at 4.0 mg/kg, po; type: ADME, organism-based; design: dose 4 mg/kg, route oral; details: in vivo
[14] = molecular target: Histone deacetylase 3 (Homo sapiens, UniProt O15379); assay: Inhibition of human HDAC3 expressed in domain of SMRT
Histone deacetylase 3, sequence (O15379 whole entry, the tested form may be a part): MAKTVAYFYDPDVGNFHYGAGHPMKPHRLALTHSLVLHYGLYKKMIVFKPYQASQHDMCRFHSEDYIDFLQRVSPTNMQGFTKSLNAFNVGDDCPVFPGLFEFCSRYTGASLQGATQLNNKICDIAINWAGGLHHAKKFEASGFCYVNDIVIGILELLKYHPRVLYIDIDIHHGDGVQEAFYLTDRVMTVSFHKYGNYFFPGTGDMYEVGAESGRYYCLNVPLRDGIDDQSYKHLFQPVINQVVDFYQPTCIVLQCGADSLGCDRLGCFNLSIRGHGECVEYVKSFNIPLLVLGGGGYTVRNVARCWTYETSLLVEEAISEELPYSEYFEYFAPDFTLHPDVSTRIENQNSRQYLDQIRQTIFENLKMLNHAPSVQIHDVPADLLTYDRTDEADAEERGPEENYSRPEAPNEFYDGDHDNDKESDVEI
Procedure, shortened: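 C-terminal FLAG-tagged human HDAC3, co-expressed with the SMRT domain, was overexpressed in mammalian cells and purified on anti-FLAG matrix. Enzyme at 1–30 nM final was preincubated with 3× serially diluted inhibitor for 10 min at RT. Fluor-de-Lys substrate was then added for 60 min at 37 °C, followed by developer containing SAHA. Fluorescence was read at Ex 360/Em 460 nm to give IC50.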

[15] = Bioavailability in dog at 1.2 mg/kg, po; type: ADME, organism-based, Canis lupus familiaris; details: in vivo
[16] = Bioavailability in rhesus monkey at 2.0 mg/kg, po; type: ADME, organism-based, Macaca mulatta; details: in vivo
[17] = Plasma clearance in rhesus monkey at 1.0 mg/kg, iv; type: ADME, organism-based, Macaca mulatta; design: dose 1 mg/kg, route intravenous
[18] = Volume of distribution in rhesus monkey at 1.0 mg/kg, iv; type: ADME, organism-based, Macaca mulatta; design: dose 1 mg/kg, route intravenous; details: in vivo
[19] = test system: HCT-116; assay: Antiproliferative activity against HCT116 cells after 96 hrs; type: functional, cell-based; details: Homo sapiens, HCT-116, 96 h
[20] = Homo sapiens, HCT-116, 72 h, read-out: IC50

Histone deacetylase 1, sequence (Q13547 whole entry, the tested form may be a part): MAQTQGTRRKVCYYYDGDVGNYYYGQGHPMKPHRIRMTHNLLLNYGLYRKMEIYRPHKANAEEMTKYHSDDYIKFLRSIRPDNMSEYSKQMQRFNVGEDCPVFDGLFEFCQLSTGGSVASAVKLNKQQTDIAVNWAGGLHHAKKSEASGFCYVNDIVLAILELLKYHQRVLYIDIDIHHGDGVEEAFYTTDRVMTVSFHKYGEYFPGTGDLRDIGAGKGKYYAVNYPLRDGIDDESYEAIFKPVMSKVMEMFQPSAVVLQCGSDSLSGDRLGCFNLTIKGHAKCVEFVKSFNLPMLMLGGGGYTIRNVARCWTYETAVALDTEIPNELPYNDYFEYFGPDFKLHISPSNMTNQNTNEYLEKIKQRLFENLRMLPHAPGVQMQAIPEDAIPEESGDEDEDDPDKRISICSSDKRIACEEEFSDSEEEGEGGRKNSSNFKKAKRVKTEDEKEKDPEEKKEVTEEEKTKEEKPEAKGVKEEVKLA

Question: What does the source list for `CC(C(=O)Nc1ccccc1)(C(=O)Nc1ccccc1)c1ccc(C(=O)Nc2ccccc2N)cc1`?
Answer: IC50 [1]: 198 nM; IC50 [2, 20]: 2120 nM

Question: Which results are given for `CC(Cc1ccc(C(=O)Nc2ccccc2N)cc1)(C(=O)Nc1ccccc1)C(=O)Nc1ccccc1`?
Answer: IC50 [1]: 200 nM; IC50 [2, 20]: 2520 nM

Question: Which IC50 [1] does the source give for `CC(C)(C)c1ccc(C(=O)NO)cc1` here?
Answer: 715 nM

Question: Which IC50 [1] does the source give for `O=C(NO)c1ccc(C(C(=O)Nc2ccccc2)C(=O)Nc2ccccc2)cc1` here?
Answer: 5 nM

Question: For `Nc1ccccc1NC(=O)c1ccc(C(C(=O)Nc2ccccc2)C(=O)Nc2ccccc2)cc1`, which clearance [3] is on record?
Answer: 3 mL/min/kg

Question: What about the Vd [4] of the same compound?
Answer: 1.8 L/kg

Question: And the bioavailability [5]?
Answer: 88%

Question: And the clearance [6]?
Answer: 55 mL/min/kg

Question: What about the IC50 [7] of the same compound?
Answer: 313 nM

Question: What about the IC50 [8] of the same compound?
Answer: > 10000 nM

Question: What about the IC50 [1] of the same compound?
Answer: 36 nM

Question: And the half-life [9]?
Answer: 8.5 h

Question: What about the IC50 [2, 20] of the same compound?
Answer: 171 nM

Question: What about the IC50 [10] of the same compound?
Answer: > 10000 nM

Question: And the half-life [11]?
Answer: 10.4 h

Question: What about the Vd [12] of the same compound?
Answer: 12 L/kg

Question: And the half-life [13]?
Answer: 3.8 h

Question: And the IC50 [14]?
Answer: 697 nM

Question: And the bioavailability [15]?
Answer: 88%

Question: And the bioavailability [16]?
Answer: 27%

Question: What about the clearance [17] of the same compound?
Answer: 12 mL/min/kg

Question: What about the Vd [18] of the same compound?
Answer: 1.7 L/kg

Question: For `N#Cc1cccc(NC(=O)C(C(=O)Nc2cccc(C#N)c2)c2ccc(C(=O)Nc3ccccc3N)cc2)c1`, which IC50 [1] is on record?
Answer: 34 nM

Question: What about the IC50 [19] of the same compound?
Answer: 500 nM

Question: With `Nc1ccccc1NC(=O)c1ccc(C(C(=O)Nc2ccc(F)cc2)C(=O)Nc2ccc(F)cc2)cc1` as the compound, how does the IC50 [1] read?
Answer: 63 nM

Question: And the IC50 [19]?
Answer: 222 nM

Question: Which results are given for `Nc1ccccc1NC(=O)c1ccc(C(C(=O)Nc2cccc(F)c2)C(=O)Nc2cccc(F)c2)cc1`?
Answer: IC50 [1]: 56 nM; IC50 [2, 20]: 607 nM

Question: With `COc1cccc(NC(=O)C(C(=O)Nc2cccc(OC)c2)c2ccc(C(=O)Nc3ccccc3N)cc2)c1` as the compound, how does the IC50 [1] read?
Answer: 35 nM

Question: And the IC50 [2, 20]?
Answer: 383 nM

Question: Which IC50 [1] does the source give for `COc1ccccc1NC(=O)C(C(=O)Nc1ccccc1OC)c1ccc(C(=O)Nc2ccccc2N)cc1` here?
Answer: 47 nM

Question: And the IC50 [2, 20]?
Answer: 394 nM

Question: With `CN(C(=O)C(C(=O)Nc1ccccc1)c1ccc(C(=O)Nc2ccccc2N)cc1)c1ccccc1` (stereo unspecified) as the compound, how does the IC50 [1] read?
Answer: 196 nM

Question: And the IC50 [2, 20]?
Answer: 1140 nM

Question: What does the source list for `CN(C(=O)C(C(=O)N(C)c1ccccc1)c1ccc(C(=O)Nc2ccccc2N)cc1)c1ccccc1`?
Answer: IC50 [1]: 7190 nM; IC50 ([2]; hct-116): Not Active

Question: What does the source list for `Nc1ccccc1NC(=O)c1ccc(C(C(=O)NCCCc2ccccc2)C(=O)NCCCc2ccccc2)cc1`?
Answer: IC50 [1]: 229 nM; IC50 [2, 20]: 987 nM

Question: For `Nc1ccccc1NC(=O)c1ccc(C(F)(C(=O)Nc2ccccc2)C(=O)Nc2ccccc2)cc1`, which IC50 [1] is on record?
Answer: 48 nM

Question: What about the IC50 [2, 20] of the same compound?
Answer: 425 nM

Question: Which results are given for `Nc1ccccc1NC(=O)c1ccc(C(O)(C(=O)Nc2ccccc2)C(=O)Nc2ccccc2)cc1`?
Answer: IC50 [1]: 94 nM; IC50 [2, 20]: 773 nM

Question: For `Nc1ccccc1NC(=O)c1ccc(C(C(=O)NCc2ccccc2)C(=O)NCc2ccccc2)cc1`, which IC50 [1] is on record?
Answer: 199 nM

Question: What about the IC50 [2, 20] of the same compound?
Answer: 596 nM

Question: Which results are given for `Nc1ccccc1NC(=O)c1ccc(CC(C(=O)Nc2ccccc2)C(=O)Nc2ccccc2)cc1`?
Answer: IC50 [1]: 47 nM; IC50 [2, 20]: 579 nM

Question: Which results are given for `Nc1ccccc1NC(=O)c1ccc(C(C(=O)Nc2ccc3c(c2)OCCO3)C(=O)Nc2ccc3c(c2)OCCO3)cc1`?
Answer: IC50 [1]: 21 nM; IC50 [2, 20]: 220 nM

Question: With `Nc1ccccc1NC(=O)c1ccc(C(C(=O)Nc2cccc(N3CCOCC3)c2)C(=O)Nc2cccc(N3CCOCC3)c2)cc1` as the compound, how does the IC50 [1] read?
Answer: 45 nM

Question: What about the IC50 [2, 20] of the same compound?
Answer: 542 nM

Question: Which results are given for `Nc1ccccc1NC(=O)c1ccc(C(C(=O)Nc2cccc3cccnc23)C(=O)Nc2cccc3cccnc23)cc1`?
Answer: IC50 [1]: 103 nM; IC50 [2, 20]: 1200 nM

Question: With `CC(=O)NO` [ACETOHYDROXAMIC ACID] as the compound, how does the IC50 [1] read?
Answer: 625000 nM

Question: Which IC50 [1] does the source give for `O=C(NO)c1ccccc1` [BENZOHYDROXAMATE] here?
Answer: 20000 nM
